Source: ChEMBL document CHEMBL1139294, “11-Phenyl-[b,e]-dibenzazepine compounds: novel antitumor agents” (Bioorg Med Chem Lett, 2009)

Columns and labels:
[1] = system: A549; assay: Antiproliferative activity against human A549 cells by SRB assay; format: functional, cell-based
[2] = system: HT-29; assay: Antiproliferative activity against human HT-29 cells by SRB assay; format: functional, cell-based
[3] = Antiproliferative activity against human MMRU cells by SRB assay; format: functional, cell-based
[4] = system: MCF7; assay: Antiproliferative activity against human MCF7 cells by SRB assay; format: functional, cell-based
[5] = system: HepG2; assay: Antiproliferative activity against human HepG2 cells by SRB assay; format: functional, cell-based
[6] = system: U-118-MG; assay: Antiproliferative activity against human U118MG cells by SRB assay; format: functional, cell-based
[7] = system: HeLa; assay: Antiproliferative activity against human HeLa cells by SRB assay; format: functional, cell-based
[8] = Antiproliferative activity against human HTB-174 cells by SRB assay; format: functional, cell-based
[9] = system: MDA-MB-231; assay: Antiproliferative activity against human MDA-MB-231 cells by SRB assay; format: functional, cell-based
[10] = system: NCI-H460; assay: Cell cycle arrest in human H460 cells assessed as DNA content at G0-G1 phase at 50 uM after 16 hrs by flow cytometry; format: functional
In short: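 H-460 NSCLC cells serum-starved 72 h, then exposed to 50 µM for 16 h, with DMSO vehicle control. Harvested cells were washed in cold PBS and fixed in 70% ethanol at 4 °C for at least 4 h. They were treated with 3 mg/ml RNase plus 50 µg/ml propidium iodide for 30 min at 37 °C. Flow cytometry gave percent cells in G0–G1, S and G2–M.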

[11] = system: HT-29; assay: Cell cycle arrest in human HT-29 cells assessed as DNA content at G0-G1 phase at 25 uM after 16 hrs by flow cytometry; format: functional
In short: (§1)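 HT-29 colon carcinoma cells were grown in complete medium and treated at 25 or 50 µM for 16 h, with 0.1% DMSO as vehicle. Cells were washed in cold PBS and fixed in 70% ethanol (4 °C, ≥4 h). Staining used 3 mg/ml ribonuclease and 50 µg/ml propidium iodide for 30 min at 37 °C. Phase distribution was measured by flow cytometry.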

[12] = system: HT-29; assay: Cell cycle arrest in human HT-29 cells assessed as DNA content at S phase at 25 uM after 16 hrs by flow cytometry; format: functional; in short: as §1
[13] = system: HT-29; assay: Cell cycle arrest in human HT-29 cells assessed as DNA content at G2-M phase at 25 uM after 16 hrs by flow cytometry; format: functional; in short: as §1
[14] = system: HT-29; assay: Cell cycle arrest in human HT-29 cells assessed as DNA content at G0-G1 phase at 50 uM by flow cytometry; format: functional; in short: as §1
[15] = system: HT-29; assay: Cell cycle arrest in human HT-29 cells assessed as DNA content at S phase at 50 uM by flow cytometry; format: functional; in short: as §1
[16] = system: HT-29; assay: Cell cycle arrest in human HT-29 cells assessed as DNA content at G2-M phase at 50 uM by flow cytometry; format: functional; in short: as §1

SMILES | IC50 ([1]; Homo sapiens, A549) | IC50 ([2]; Homo sapiens, HT-29) | IC50 [4] | IC50 [5] | IC50 [7] | IC50 [9] | IC50 ([3]; Homo sapiens, MMRU) | IC50 [6] | IC50 [8] | other results
Clc1ccccc1C1c2ccccc2CN(Cc2ccccc2)c2ccccc21 (centres undefined) | > 5000 nM | > 5000 nM | 4300 nM | 4500 nM | > 5000 nM | > 5000 nM | – | – | – | –
O=C(Nc1ccc([N+](=O)[O-])cc1)N1Cc2ccccc2C(c2ccccc2Cl)c2ccccc21 (centres undefined) | > 5000 nM | 4800 nM | 2400 nM | 4500 nM | – | – | 3100 nM | – | 4000 nM | –
CN1Cc2ccccc2C(c2ccccc2Cl)c2ccccc21 (centres undefined) | 11400 nM | 9700 nM | 1700 nM | – | – | – | 4600 nM | – | – | –
COC(=O)N1Cc2ccccc2C(c2ccccc2)c2ccccc21 (centres undefined) | > 10000 nM | > 10000 nM | – | – | – | – | 10000 nM | – | – | –
Nc1ccc(C(=O)N2Cc3ccccc3C(c3ccccc3Cl)c3ccccc32)cc1 (centres undefined) | 3700 nM | 1700 nM | 1100 nM | 1500 nM | 500 nM | 1200 nM | – | 1600 nM | – | –
O=C(Oc1ccccc1)N1Cc2ccccc2C(c2ccccc2Cl)c2ccccc21 (centres undefined) | – | 5000 nM | 4200 nM | 3600 nM | – | – | – | – | – | –
CC(C)(C)Oc1cccc(C(=O)N2Cc3ccccc3C(c3ccccc3Cl)c3ccccc32)c1 (centres undefined) | 3700 nM | 1700 nM | 3400 nM | 1200 nM | 1400 nM | 1500 nM | – | 2500 nM | – | –
Clc1ccccc1C1c2ccccc2CNc2ccccc21 (centres undefined) | 5400 nM | 1200 nM | 2700 nM | 900 nM | 1100 nM | 1300 nM | – | 1400 nM | – | –
CC(C)(C)Oc1cccc(C(=O)N2Cc3ccccc3C(c3ccccc3)c3ccccc32)c1 (centres undefined) | > 5000 nM | 1700 nM | 4500 nM | 2600 nM | – | – | 2500 nM | – | 3600 nM | –
O=C(c1ccc([N+](=O)[O-])cc1)N1Cc2ccccc2C(c2ccccc2Cl)c2ccccc21 (single isomer, unassigned; 9a) | – | – | – | – | – | – | – | – | – | Activity [10]: 71.06%
O=C(c1ccc([N+](=O)[O-])cc1)N1Cc2ccccc2C(c2ccccc2Cl)c2ccccc21 (single isomer, unassigned; 9b) | – | – | – | – | – | – | – | – | – | Activity [10]: 74.96%
O=C(c1ccccc1)N1Cc2ccccc2C(c2ccccc2)c2ccccc21 (stereo in doubt; 13) | > 10000 nM | – | – | – | – | – | – | – | – | IC50 ([2]; ht-29): > 10000 nM; IC50 ([3]; mmru): > 10000 nM
O=C(c1ccccc1)N1Cc2ccccc2C(c2ccccc2)c2ccccc21 (stereo in doubt; 17) | – | – | 4200 nM | 3400 nM | – | – | – | – | 2600 nM | IC50 ([1]; a549): > 5000 nM; IC50 ([2]; ht-29): 2600 nM; IC50 ([3]; mmru): 2700 nM

The remaining compounds from weak to strong by IC50 ([2]; Homo sapiens, HT-29), led by results:

IC50 ([1]; Homo sapiens, A549) | IC50 ([2]; Homo sapiens, HT-29) | IC50 [4] | IC50 [5] | IC50 [7] | IC50 [9] | SMILES | IC50 ([3]; Homo sapiens, MMRU) | IC50 [6] | IC50 [8] | other results
2000 nM | 1100 nM | 1700 nM | 1000 nM | 400 nM | 1300 nM | C[N+](C)(C)c1ccc(C(=O)N2Cc3ccccc3C(c3ccccc3)c3ccccc32)cc1 (centres undefined) | – | 1800 nM | – | –
2100 nM | 1000 nM | 1700 nM | 1000 nM | 900 nM | 1700 nM | CN(C)c1ccc(C(=O)N2Cc3ccccc3C(c3ccccc3)c3ccccc32)cc1 (centres undefined) | – | 2600 nM | – | –
– | 700 nM | – | 900 nM | 600 nM | – | O=C(c1ccc([N+](=O)[O-])cc1)N1Cc2ccccc2C(c2ccccc2)c2ccccc21 (centres undefined) | 500 nM | 900 nM | 700 nM | –
1500 nM | 600 nM | 1300 nM | 900 nM | 500 nM | 900 nM | COc1ccc2c(c1)CN(C(=O)c1ccc([N+](=O)[O-])cc1)c1ccc(Cl)cc1C2c1ccccc1Cl (centres undefined) | 500 nM | 800 nM | 500 nM | –
2500 nM | 600 nM | 1500 nM | 800 nM | 900 nM | 1200 nM | O=C(c1ccccc1)N1Cc2ccccc2C(c2ccccc2Cl)c2ccccc21 (centres undefined) | – | 1300 nM | – | –
1100 nM | 400 nM | 500 nM | 400 nM | 200 nM | – | COc1ccc(C(=O)N2Cc3ccccc3C(c3ccccc3Cl)c3ccccc32)cc1 (centres undefined) | 200 nM | 400 nM | 300 nM | –
800 nM | 300 nM | 600 nM | 300 nM | 300 nM | 500 nM | O=C(c1ccc([N+](=O)[O-])cc1)N1Cc2ccccc2C(c2ccccc2Cl)c2ccccc21 (stereo in doubt; 9) | 200 nM | 500 nM | 100 nM | Activity [11]: 63.68%; Activity [12]: 25.79%; Activity [13]: 10.53%; Activity [14]: 69.22%; Activity [15]: 18.08%; Activity [16]: 12.69%; Activity [10]: 73.95%
600 nM | 200 nM | 700 nM | 400 nM | 200 nM | 400 nM | COc1ccc2c(c1)C(c1ccccc1Cl)c1cc(Cl)ccc1N(C(=O)c1ccc([N+](=O)[O-])cc1)C2 (centres undefined) | 200 nM | 400 nM | 200 nM | –
